This is an account of results in ChEMBL document CHEMBL2016511, “Development of clickable active site-directed photoaffinity probes for γ-secretase” (Bioorg Med Chem Lett, 2012).

The structures appear in SMILES notation. The source made the active and inactive calls. The calls are words filed in the database; no cut-off is given here.

The term IC50 denotes the concentration needed to halve the response being measured.

Assay [1] can be described thus: Inhibition of gamma-secretase in CHO-APP cells assessed as amyloid beta-42 production using APP as substrate. Format: cell-based. Conditions: Cricetulus griseus.
For assay [2], the target named is Presenilin-1 (Homo sapiens) (UniProt P49768). Description: Binding affinity to PS1 N-terminal fragment in human HeLa cell membrane at 20 nM after 1 hr by photo-affinity based Western blot analysis. Format: cell membranes. Summed up:
(§1)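 HeLa membranes (800 μg in 1.2 mL PBS) incubated 1 h at 37 °C with probe at 20 nM, with or without 1 μM competitor GSI. Photoirradiated at ~350 nm for 30 min at 4 °C, then pelleted. Click with biotin-azide (0.1 mM), TCEP 1.0 mM, CuSO4 1.0 mM, TBTA 0.1 mM, 1 h at room temperature. Solubilized in RIPA, streptavidin pull-down, SDS-PAGE, Western blot with PS1-NTF, PS1-CTF or SPP antibodies.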
Background: A western blot detects proteins with antibodies after separation by electrophoresis.

Assay [3] shares this target. As to the kind of experiment: Binding affinity to PS1 Carboxy-terminal fragment in human HeLa cell membrane at 20 nM after 1 hr by photo-affinity based Western blot analysis. Format: cell membranes. Summed up:
as §1

The target is the same in assay [4]. As to the kind of experiment: Binding affinity to PS1 Carboxy-terminal fragment in human HeLa cell membrane at 20 nM by photo-affinity in-gel fluorescence method in presence of GSI L458. Format: cell membranes. In short, it runs like this: (§2)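 HeLa membranes photolabeled with probe at 20 nM, with or without 1 μM competitor GSI L458, then ~350 nm irradiation. Click reaction with TAMRA-azide, then acetone precipitation to remove excess reagent. Resolubilized in loading buffer, separated by SDS-PAGE, and scanned for in-gel fluorescence of PS1-NTF and PS1-CTF bands. Coomassie staining confirmed equal loading.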

The target is the same in assay [5]. Description: Binding affinity to PS1 N-terminal fragment in human HeLa cell membrane at 20 nM by photo-affinity in-gel fluorescence method in presence of GSI L458. Format: cell membranes. Summed up:
as §2

Assay [6] has the same target. As to the kind of experiment: Binding affinity to PS1 Carboxy-terminal fragment in human HeLa cell membrane at 20 nM by photo-affinity in-gel fluorescence method. The class given is cell membranes. Summed up:
as §2

The test system of the next assay is HeLa. Description: Binding affinity to SPP in human HeLa cell membrane at 20 nM after 1 hr by photo-affinity based Western blot analysis. The class given is cell membranes. In short, it runs like this: as §1
In assay [7] the target is Presenilin-1 (Homo sapiens) (UniProt P49768). Description: Binding affinity to PS1 N-terminal fragment in human HeLa cell membrane at 20 nM by photo-affinity in-gel fluorescence method. Format: cell membranes. Summed up: as §2
The target is the same in assay [8]. Description: Binding affinity to PS1 N-terminal fragment in human HeLa cell membrane at 20 nM after 1 hr by photo-affinity-based Western blot analysis in presence of GSI L458. Format: cell membranes. In short, it runs like this: as §1

As to `CC(C)C[C@H](NC(=O)[C@H](Cc1ccccc1)C[C@@H](O)[C@H](Cc1ccccc1)NC(=O)OC(C)(C)C)C(=O)N[C@@H](Cc1ccccc1)C(N)=O`, in assay [1], the IC50 was found to be 0.036 µM.

For `C#CCCCCNC(=O)[C@H](Cc1ccccc1)NC(=O)[C@H](CC(C)C)NC(=O)[C@H](Cc1ccccc1)C[C@@H](O)[C@H](Cc1ccccc1)NC(=O)c1ccc(C(=O)c2ccccc2)cc1`, the outcome in assay [2] and in assay [7] was Active. Also, the outcome (in [3]; in assay [4]; in assay [5]; in [6]; with HeLa; in assay [8]) was inactive. In addition, in [1], the IC50 is 1 µM.

Consider `C#CCCCCNC(=O)[C@H](Cc1ccc(C(=O)c2ccccc2)cc1)NC(=O)[C@H](CC(C)C)NC(=O)[C@H](Cc1ccccc1)C[C@@H](O)[C@H](Cc1ccccc1)NC(=O)OC(C)(C)C`, for which the outcome in [2], in assay [4], in assay [5] and in assay [7] was inactive. For the same compound, the result (in assay [3]; in assay [6]; in the assay with HeLa) was Active. The IC50 in [1] was determined as 0.004 µM.

For `CC(C)C[C@H](NC(=O)[C@H](Cc1ccccc1)C[C@@H](O)[C@H](Cc1ccccc1)NC(=O)OC(C)(C)C)C(=O)N[C@@H](Cc1ccc(C(=O)c2ccccc2)cc1)C(=O)NCCCCCNC(=O)CCCC[C@@H]1SC[C@@H]2NC(=O)N[C@@H]21`, in assay [1], the IC50 worked out at 0.03 µM.

`CC(C)C[C@H](NC(=O)[C@H](Cc1ccccc1)C[C@@H](O)[C@H](Cc1ccccc1)NC(=O)c1ccc(C(=O)c2ccccc2)cc1)C(=O)N[C@@H](Cc1ccccc1)C(=O)NCCCCCNC(=O)CCCC[C@@H]1SC[C@@H]2NC(=O)N[C@@H]21`: in assay [2], the outcome was Active. For the same compound, the outcome in assay [8] was inactive. Besides, the IC50 in [1] was 0.817 µM.
